Results as given in ChEMBL document CHEMBL2034940, “Synthesis of N6-alkyl(aryl)-2-alkyl(aryl)thioadenosines as antiplatelet agents” (Eur J Med Chem, 2012).
pIC50: −log10 of the molar value.

Legend:
[1] = test system: Platelet; assay: Inhibition of ADP-induced platelet aggregation in human platelet rich plasma incubated 1 min prior ADP induction measured after 3 mins by Born's method using aggregometer; assay type: functional, cell-free; conditions: for pIC50: Homo sapiens, Platelet, Plasma
Summary of the method: (§1)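 Citrated (3.8% sodium citrate, 1:9) venous blood from healthy donors free of aspirin/NSAIDs for at least 14 days. PRP prepared by centrifugation, with PPP as the baseline blank. Compound in DMSO (below 0.5% final) added to 500 µL PRP 1 min before 10 µM ADP (final), at 37 °C. Aggregation is the maximum tracing height over at least 3 min, expressed as % inhibition versus vehicle. IC50 comes from non-linear regression, mean ± S.E.M., n = 3.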

[2] = test system: Platelet; assay: Inhibition of ADP-induced platelet aggregation in human platelet rich plasma assessed as platelet aggregation at 300 uM incubated 1 min prior ADP induction measured after 3 mins by Born's method using aggregometry relative to control; assay type: functional; set-up: scale not given: the % may be the effect or the level left
Summary of the method: (§2)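 Human citrated PRP from drug-free healthy donors, with PPP as the blank, in an aggregometer at 37 °C. Compound added at 300 µM final in DMSO (below 0.5%) for 1 min, then 10 µM ADP final. Maximum aggregation tracing height read over at least 3 min and compared with the DMSO vehicle control.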

[3] = test system: Platelet; assay: Inhibition of ADP-induced platelet aggregation in human platelet rich plasma at 300 uM incubated 1 min prior ADP induction measured after 3 mins by Born's method using aggregometer relative to control; assay type: functional; summary of the method: as §2
[4] = test system: Platelet; assay: Inhibition of arachidonic acid-induced platelet aggregation in human platelet rich plasma incubated 1 min prior arachidonic acid induction measured after 3 mins by Born's method using aggregometer; assay type: functional, cell-free; conditions: for pIC50: Homo sapiens, Platelet, Plasma
Summary of the method: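 Citrated PRP from healthy volunteers free of aspirin/NSAIDs for at least 14 days, with PPP as the baseline blank. Compound in DMSO (below 0.5% final) preincubated 1 min in 500 µL PRP at 37 °C, then 0.5 mM arachidonic acid (final) added. Maximum aggregation height over at least 3 min gives % inhibition versus vehicle. IC50 by non-linear regression, mean ± S.E.M. of 3 experiments.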

[5] = test system: Platelet; assay: Inhibition of ADP-induced platelet aggregation in human platelet rich plasma; assay type: functional, cell-free; summary of the method: as §1

Row | SMILES | inhibition (INH) [1] | Activity [2] | inhibition at 300 µM [3] | other results
1 | CCCSc1nc(NCc2ccc(OC)cc2)c2ncn([C@@H]3O[C@H](CO)[C@@H](O)[C@H]3O)c2n1 | >50% | – | – | –
2 | COc1ccc(CNc2nc(SC)nc3c2ncn3[C@@H]2O[C@H](CO)[C@@H](O)[C@H]2O)cc1 | – | 69% | < 50% | –
3 | CSc1nc(NCc2ccccc2)c2ncn([C@@H]3O[C@H](CO)[C@@H](O)[C@H]3O)c2n1 | – | 52% | < 50% | –
4 | CCCCN(CCCC)c1nc(SCC)nc2c1ncn2[C@@H]1O[C@H](CO)[C@@H](O)[C@H]1O | – | 77% | < 50% | –
5 | CCCSc1nc(NC2CCCCC2)c2ncn([C@@H]3O[C@H](CO)[C@@H](O)[C@H]3O)c2n1 | >50% | – | – | –
6 | CCCCSc1nc(NC2CCCCC2)c2ncn([C@@H]3O[C@H](CO)[C@@H](O)[C@H]3O)c2n1 | >50% | – | – | pIC50 [1]: 4.08
7 | CCCSc1nc(NCc2ccccc2)c2ncn([C@@H]3O[C@H](CO)[C@@H](O)[C@H]3O)c2n1 | >50% | – | – | –
8 | CCSc1nc(NC(C)c2ccccc2)c2ncn([C@@H]3O[C@H](CO)[C@@H](O)[C@H]3O)c2n1 (some centres not stated) | >50% | – | – | –
9 | CCSc1nc(NCc2ccccc2)c2ncn([C@@H]3O[C@H](CO)[C@@H](O)[C@H]3O)c2n1 | >50% | – | – | –
10 | CCSc1nc(NCc2ccc(C)cc2)c2ncn([C@@H]3O[C@H](CO)[C@@H](O)[C@H]3O)c2n1 | – | 88% | < 50% | –
11 | CCCCSc1nc(NCCc2cccc(OC)c2)c2ncn([C@@H]3O[C@H](CO)[C@@H](O)[C@H]3O)c2n1 | – | 85% | < 50% | –
12 | CCSc1nc(NCCc2ccccc2)c2ncn([C@@H]3O[C@H](CO)[C@@H](O)[C@H]3O)c2n1 | >50% | – | – | inhibition (INH) [4]: >50%; pIC50 [4]: 4.52; pIC50 [1]: 4.54
13 | COc1cccc(CCNc2nc(SC)nc3c2ncn3[C@@H]2O[C@H](CO)[C@@H](O)[C@H]2O)c1 | – | 71% | < 50% | –
14 | CCSc1nc(NCCc2cccc(OC)c2)c2ncn([C@@H]3O[C@H](CO)[C@@H](O)[C@H]3O)c2n1 | >50% | – | – | inhibition (INH) [4]: < 50%; pIC50 [1]: 4.42
15 | CCCSc1nc(NCCc2cccc(OC)c2)c2ncn([C@@H]3O[C@H](CO)[C@@H](O)[C@H]3O)c2n1 | >50% | – | – | pIC50 [1]: 4.16
16 | CCSc1nc(NC2CCCCC2)c2ncn([C@@H]3O[C@H](CO)[C@@H](O)[C@H]3O)c2n1 | >50% | – | – | –
17 | CCCSc1nc(NCCc2ccc(OC)cc2)c2ncn([C@@H]3O[C@H](CO)[C@@H](O)[C@H]3O)c2n1 | >50% | – | – | –

Row | SMILES | inhibition (INH) [1] | Activity [2] | inhibition at 300 µM [3] | other results
18 | CCCCSc1nc(NCCc2ccc(OC)cc2)c2ncn([C@@H]3O[C@H](CO)[C@@H](O)[C@H]3O)c2n1 | >50% | – | – | pIC50 [1]: 4.03
19 | CCSc1nc(NCCc2ccc(OC)cc2)c2ncn([C@@H]3O[C@H](CO)[C@@H](O)[C@H]3O)c2n1 | >50% | – | – | pIC50 [1]: 4.05
20 | CCCCSc1nc(NCCc2ccccc2)c2ncn([C@@H]3O[C@H](CO)[C@@H](O)[C@H]3O)c2n1 | >50% | – | – | inhibition (INH) [4]: < 50%; pIC50 [1]: 4.23
21 | CCCSc1nc(NCCc2ccccc2)c2ncn([C@@H]3O[C@H](CO)[C@@H](O)[C@H]3O)c2n1 | >50% | – | – | inhibition (INH) [4]: >50%; pIC50 [4]: 4.36; pIC50 [1]: 4.28
22 | OC[C@H]1O[C@@H](n2cnc3c(NCCc4ccccc4)nc(SCc4ccccc4)nc32)[C@H](O)[C@@H]1O | – | 57% | < 50% | –
23 | CSc1nc(NCCc2ccccc2)c2ncn([C@@H]3O[C@H](CO)[C@@H](O)[C@H]3O)c2n1 | >50% | – | – | inhibition (INH) [4]: >50%; pIC50 [4]: 5.52; pIC50 [1]: 4.44
24 | OC[C@H]1O[C@@H](n2cnc3c(NCCc4ccccc4)nc(Sc4ccccc4)nc32)[C@H](O)[C@@H]1O | – | 57% | < 50% | –
25 | CSCCNc1nc(SCCC(F)(F)F)nc2c1ncn2[C@@H]1O[C@H](COP(=O)(O)OP(=O)(O)C(Cl)(Cl)P(=O)(O)O)[C@@H](O)[C@H]1O [CANGRELOR TETRASODIUM] | – | – | – | pIC50 [5]: 9.40
26 | CCCCSc1nc(NCc2ccccc2)c2ncn([C@@H]3O[C@H](CO)[C@@H](O)[C@H]3O)c2n1 | >50% | – | – | –
27 | CCCCCCNc1nc(SCC)nc2c1ncn2[C@@H]1O[C@H](CO)[C@@H](O)[C@H]1O | – | 57% | < 50% | –
28 | CSc1nc(NCc2ccc(C)cc2)c2ncn([C@@H]3O[C@H](CO)[C@@H](O)[C@H]3O)c2n1 | – | 77% | < 50% | –
29 | CCCCCCNc1nc(SCCC)nc2c1ncn2[C@@H]1O[C@H](CO)[C@@H](O)[C@H]1O | >50% | – | – | –
30 | CCCCCCNc1nc(SCCCC)nc2c1ncn2[C@@H]1O[C@H](CO)[C@@H](O)[C@H]1O | – | 66% | < 50% | –
31 | CCSc1nc(NCc2ccc(OC)cc2)c2ncn([C@@H]3O[C@H](CO)[C@@H](O)[C@H]3O)c2n1 | – | 74% | < 50% | –
32 | CC(C)Sc1nc(NC2CCCCC2)c2ncn([C@@H]3O[C@H](CO)[C@@H](O)[C@H]3O)c2n1 | >50% | – | – | –
33 | COc1ccc(CCNc2nc(SC)nc3c2ncn3[C@@H]2O[C@H](CO)[C@@H](O)[C@H]2O)cc1 | >50% | – | – | –
